# Laboratory results as given in ChEMBL document CHEMBL1208693, “Synthesis and evaluation of novel antifungal agents-quinoline and pyridine amide derivatives” (2010).
# What was measured:
# Format in all cases: functional
# Candida albicans [1] = assay: Ratio of compound MIC to Amphotericin B MIC for Candida albicans E81022
# Aspergillus fumigatus = assay: Antifungal activity against Aspergillus fumigatus Tsukuba after 2 days by broth-microdilution method; details: 48 h
# Summary of the method: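 CLSI M38-A2 broth microdilution, slightly modified. Conidia came from a one-week PDA culture at 35 °C and were stored at −80 °C. Inoculum was 2×10^3–2×10^4 conidia/mL. Compounds were serially twofold diluted from DMSO stock to final concentrations of 0.05–200 µg/mL; the control was 1% DMSO. Plates were incubated at 35 °C for 2 days. MIC was the lowest concentration giving a visually prominent turbidity decrease versus control.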
# Candida albicans [2] = assay: Antifungal activity against Candida albicans E81022 after 2 days by broth-microdilution method; details: E81022, 48 h
# Summary of the method: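 Yeast broth microdilution following CLSI M27-A3, slightly modified. Cells were subcultured in Sabouraud dextrose broth at 35 °C for 1–2 days, then inoculated at 2×10^3–2×10^4 cells/mL. Compounds in twofold DMSO dilutions gave final concentrations of 0.05–200 µg/mL; the control was 1% DMSO. Incubation was 35 °C for 2 days. MIC was the lowest concentration with a visually prominent turbidity drop relative to control.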
# Saccharomyces cerevisiae [3] = assay: Antifungal activity against Saccharomyces cerevisiae KE743 […] after 2 days by broth-microdilution method; details: KE743, 48 h
# Summary of the method: (§1)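 Broth microdilution (modified CLSI M27-A3) on S. cerevisiae KE743 (control) and KE744 (GWT1 overexpressed from GAPDH promoter), precultured in SD ura- at 30 °C for 1–2 days. Inoculum 2 × 10^3–2 × 10^4 cells/ml. Twofold dilutions at 0.05–200 µg/mL final, from DMSO; 1% DMSO control. Incubated 30 °C, 2 days. MIC is the lowest concentration with a prominent visual turbidity decrease; KE744/KE743 MICs compared.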
# Saccharomyces cerevisiae [4] = assay: Ratio of MIC for Saccharomyces cerevisiae KE744 to Saccharomyces cerevisiae KE743 overexpressing GWT1; summary of the method: as §1
# Saccharomyces cerevisiae [5] = assay: Antifungal activity against Saccharomyces cerevisiae KE744 after 2 days by broth-microdilution method; details: KE744, 48 h
# Summary of the method: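 S. cerevisiae strain overexpressing GWT1 from the GAPDH promoter, grown in SD ura- medium at 30 °C for 1–2 days. Modified CLSI broth microdilution used 2×10^3–2×10^4 cells/mL. Final compound concentrations were 0.05–200 µg/mL from twofold DMSO dilutions, with 1% DMSO as control. Incubation was 30 °C for 2 days. MIC was the lowest concentration visibly and prominently reducing turbidity versus control.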
SMILES,Ratio (Candida albicans [1]),MIC (Aspergillus fumigatus) [µg/mL],MIC (Candida albicans [2]) [µg/mL],MIC (Saccharomyces cerevisiae [3]) [µg/mL],Ratio (Saccharomyces cerevisiae [4]),MIC (Saccharomyces cerevisiae [5]) [µg/mL]
Nc1ncccc1C(=O)NCc1ccc(Cc2ccccc2)s1,2,0.78,0.05,–,–,–
O=C(NCc1ccc(Oc2cccc(F)c2)s1)c1ccc2ncccc2c1,2,1.56,0.1,0.025,128,3.13
O=C(NCc1ccc(Oc2ccccc2)s1)c1cnc2[nH]ccc2c1,2,3.13,0.39,0.2,>64,> 12.5
Nc1ccc(C(=O)NCc2ccc(Oc3cccc(F)c3)s2)cn1,–,–,1.56,1.56,>8,> 12.5
Nc1ncccc1C(=O)NCc1ccc(Oc2cccc(F)c2)s1,2,0.78,0.05,0.1,128,12.5
Nc1ccc(C(=O)NCc2ccc(Oc3ccccc3)s2)c(N)n1,2,1.56,0.78,1.56,>8,> 12.5
Nc1ccc(C(=O)NCc2ccc(Oc3ccc(F)cc3)s2)c(N)n1,2,0.78,0.39,0.78,16,12.5
CCCCc1ccc(Cc2nccc3ccccc23)cc1,–,–,1.56,–,–,–
C[C@@H]1[C@H](O)[C@@H](C)/C=C/C=C/C=C/C=C/C=C/C=C/C=C/[C@H](O[C@@H]2O[C@H](C)[C@@H](O)[C@H](N)[C@@H]2O)C[C@@H]2O[C@](O)(C[C@@H](O)C[C@@H](O)[C@H](O)CC[C@@H](O)C[C@@H](O)CC(=O)O[C@H]1C)C[C@H](O)[C@H]2C(=O)O [AMPHOTERICIN B],–,0.78,1.56,0.78,1,0.78
OC(Cn1cncn1)(Cn1cncn1)c1ccc(F)cc1F [FLUCONAZOLE],–,–,0.39,6.25,1,6.25
